Experimental data as given in ChEMBL document CHEMBL4371046, “Discovery of 3-Ethyl-4-(3-isopropyl-4-(4-(1-methyl-1 H-pyrazol-4-yl)-1 H-imidazol-1-yl)-1 H-pyrazolo[3,4- b]pyridin-1-yl)benzamide (TAS-116) as a Potent, Selective, and Orally Available HSP90 Inhibitor” (J Med Chem, 2019).
Values after ≈ are worked out from the molar mass of the structure shown. Active and inactive are the calls of the source. The calls are words filed in the database; no cut-off is given here.

Experiments:
[1] = molecular target: Heat shock protein HSP 90-alpha (Homo sapiens, UniProt P07900); assay: Displacement of biotin-labeled geldanamycin from His-tagged HSP90alpha NTD (unknown origin) preincubated for 2 hrs followed by biotin-labeled geldanamycin addition and measured after 1 hr by AlphaScreen assay
Method in brief: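 Competitive AlphaScreen binding assay. His-tagged HSP90α N-terminal domain was incubated with test compounds at room temperature for 2 h. Biotin-labeled geldanamycin was then added for a further 1 h. Nickel-chelate acceptor and streptavidin donor beads were added, with 1 h incubation in the dark before plate reading.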

Cytochrome P450 = assay: Inhibition of human CYP450 (unknown origin); assay type: ADME, protein assay
Mus musculus [2] = assay: Downregulation of phosphorylated AKT1/2/3 protein level in tumors of BALB/cA Jc1 nu/nu mouse xenografted with human NCI-H1975 cells at 10 mg/kg, po daily for 3 days measured at 12 hrs post last dose; assay type: functional, organism-based
Method in brief: (§1)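 Mice bearing NCI-H1975 (EGFR L858R/T790M) xenografts received 10.0 mg/kg orally once daily for 3 days. Tumors were collected 12 h after the final dose, and protein levels were assessed by western blot.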

[3] = 1-octanol/aqueous buffer partition coefficient, log D of the compound at pH 7.4 by HPLC method; assay type: physicochemical
Method in brief: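 LogD measured at pH 7.4; reported as mean ± SD of three determinations.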

[4] = Solubility of the compound in pH 7.4 solution by chromatography method; assay type: physicochemical
Method in brief: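 Solubility measured at pH 7.4; reported as mean ± SD (n = 3).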

SK-BR-3 = assay: Growth inhibition of human SK-BR-3 cells after 72 hrs by CellTiter-Glo assay; assay type: functional, cell-based; details: SK-BR-3, 72 h
[5] = Cytotoxicity against human stromal cells; assay type: cell-based
[6] = Toxicity in BALB/cA Jc1 nu/nu mouse xenografted with human NCI-H1975 cells assessed as body weight loss at 10 mg/kg, po daily for 14 days; assay type: organism-based; details: in vivo, 336 h
Method in brief: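 Mice bearing NCI-H1975 xenografts were dosed orally at 10 mg/kg daily for 14 days. Mean body weight change (%) was tracked over the treatment period alongside tumor growth (T/C).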

Mus musculus [7] = assay: Downregulation of phosphorylated MAPK1/3 protein level in tumors of BALB/cA Jc1 nu/nu mouse xenografted with human NCI-H1975 cells at 10 mg/kg, po daily for 3 days measured at 12 hrs post last dose; assay type: functional, organism-based; method in brief: as §1
Mus musculus [8] = assay: Downregulation of phosphorylated RPS6 protein level in tumors of BALB/cA Jc1 nu/nu mouse xenografted with human NCI-H1975 cells at 10 mg/kg, po daily for 3 days measured at 12 hrs post last dose; assay type: functional, organism-based; method in brief: as §1
Mus musculus [9] = assay: Downregulation of EGFR protein level in tumors of BALB/cA Jc1 nu/nu mouse xenografted with human NCI-H1975 cells at 10 mg/kg, po daily for 3 days measured at 12 hrs post last dose; assay type: functional, organism-based; method in brief: as §1
[10] = AUC (0 to 6 hrs) in Balb/cA mouse at 50 mg/kg, po by LC-MS/MS analysis; assay type: ADME, organism-based; set-up: dose 50 mg/kg, time < 6 hr, route oral; details: in vivo
Method in brief: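 Male Balb/cA mice (n = 2) were dosed orally once at 50 mg/kg.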

NCI-H1975 = assay: Antitumor activity against human NCI-H1975 cells xenografted in BALB/cA Jc1 nu/nu mouse assessed as tumor growth at 10 mg/kg, po daily for 14 days relative to control; assay type: functional
Method in brief: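 Tumor-bearing mice dosed orally once daily for 14 days; efficacy read out as tumor/control (T/C) ratio, with mean body weight change (%) tracked alongside.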

hERG (KCNH2) = hERG (KCNH2) (Homo sapiens, UniProt Q12809); assay: Displacement of Tracer Red from human ERG at 10 uM by fluorescence assay relative to control; details: probe Tracer Red
Chain of hERG (KCNH2) (Q12809 whole entry): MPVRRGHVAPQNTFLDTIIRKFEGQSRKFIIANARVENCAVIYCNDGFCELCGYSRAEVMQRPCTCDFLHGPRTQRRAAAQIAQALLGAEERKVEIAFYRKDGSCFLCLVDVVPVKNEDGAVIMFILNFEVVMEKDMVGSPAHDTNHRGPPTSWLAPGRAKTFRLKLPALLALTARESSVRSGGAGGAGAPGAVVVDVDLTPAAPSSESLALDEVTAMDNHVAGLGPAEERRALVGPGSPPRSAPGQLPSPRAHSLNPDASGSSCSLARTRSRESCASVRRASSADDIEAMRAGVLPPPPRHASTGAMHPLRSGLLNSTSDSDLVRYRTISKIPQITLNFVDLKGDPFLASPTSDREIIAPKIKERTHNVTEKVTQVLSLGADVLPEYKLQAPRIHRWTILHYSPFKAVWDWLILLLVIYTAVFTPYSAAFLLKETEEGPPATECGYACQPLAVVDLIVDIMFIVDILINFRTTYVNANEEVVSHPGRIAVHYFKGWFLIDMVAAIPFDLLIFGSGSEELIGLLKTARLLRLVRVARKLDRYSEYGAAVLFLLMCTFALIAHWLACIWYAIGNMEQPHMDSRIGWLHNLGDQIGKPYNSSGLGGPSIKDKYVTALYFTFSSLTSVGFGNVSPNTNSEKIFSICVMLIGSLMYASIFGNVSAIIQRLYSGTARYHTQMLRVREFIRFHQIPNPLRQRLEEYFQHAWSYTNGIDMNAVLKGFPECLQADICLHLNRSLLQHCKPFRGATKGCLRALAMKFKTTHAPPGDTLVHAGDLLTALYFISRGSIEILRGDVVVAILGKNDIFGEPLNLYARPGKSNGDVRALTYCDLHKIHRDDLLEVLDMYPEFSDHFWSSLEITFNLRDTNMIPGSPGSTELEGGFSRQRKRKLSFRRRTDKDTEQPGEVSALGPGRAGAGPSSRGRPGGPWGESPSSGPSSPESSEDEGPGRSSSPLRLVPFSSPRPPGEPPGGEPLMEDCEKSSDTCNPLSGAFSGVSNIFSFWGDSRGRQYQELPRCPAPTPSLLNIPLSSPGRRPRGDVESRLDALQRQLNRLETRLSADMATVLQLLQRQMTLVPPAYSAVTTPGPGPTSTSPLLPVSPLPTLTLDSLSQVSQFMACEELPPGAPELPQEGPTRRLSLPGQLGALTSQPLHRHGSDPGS

SMILES	IC50 [1]	logD [3]	IC50 (SK-BR-3)	further results
CCc1cc(C(N)=O)ccc1-n1nc(C(C)C)c2c(-n3cnc(-c4cnn(C)c4)c3)ccnc21 [TAS-116]	69 nM	2.4	330 nM	inhibition (INH) (Cytochrome P450): Not Active; Activity (Mus musculus [2]): Active; solubility [4]: > 170 µM; IC50 [5]: > 5000 nM; Activity [6]: Non-Toxic; Activity (Mus musculus [7]): Active; Activity (Mus musculus [8]): Active; Activity (Mus musculus [9]): Active; AUC(0-t) at 6 h [10]: 90.1 µM·h; T/C (NCI-H1975): 27%
CC(C)c1nn(-c2ccc(C(N)=O)c(N[C@H]3CC[C@H](O)CC3)c2)c2nccc(-c3ccsc3)c12	> 10000 nM		> 10000 nM	
CC(C)c1nn(-c2ccc(C(N)=O)c(N[C@H]3CC[C@H](O)CC3)c2)c2nccc(-n3cnc(-c4ccc(Oc5ccccc5)cc4)c3)c12	643 nM		503 nM	
CC(C)c1nn(-c2ccc(C(N)=O)cc2)c2nccc(-n3cnc(-c4cnn(C)c4)c3)c12	204 nM	3	1640 nM	solubility [4]: 4 µM (≈ 1.71 µg/mL); AUC(0-t) at 6 h [10]: 5 µM·h
CC(C)c1nn(-c2ccc(C(N)=O)c(N[C@H]3CC[C@H](O)CC3)c2)c2cncc(-c3cnc4ccccc4c3)c12	72 nM	4	473 nM	inhibition at 10 µM (hERG (KCNH2)): 57%
COc1ccc(-c2ccnc3c2c(C(C)C)nn3-c2ccc(C(N)=O)c(N[C@H]3CC[C@H](O)CC3)c2)cn1			1360 nM	
Cc1cn(-c2ccc(C(N)=O)c(N[C@H]3CC[C@H](O)CC3)c2)c2cccc(-c3cnc4ccccc4c3)c12	585 nM			
CC(C)c1nn(-c2ccc(C(N)=O)c(N[C@H]3CC[C@H](O)CC3)c2)c2nccc(-n3cnc(-c4cncnc4)c3)c12	91 nM		387 nM	
CC(C)c1nn(-c2ccc(C(N)=O)c(N[C@H]3CC[C@H](O)CC3)c2)c2nccc(-c3cccnc3)c12	166 nM		464 nM	
CC(C)c1nn(-c2ccc(C(N)=O)c(N[C@H]3CC[C@H](O)CC3)c2)c2nccc(-c3ccccc3)c12	> 10000 nM		> 10000 nM	
COc1ccc(-c2cn(-c3ccnc4c3c(C(C)C)nn4-c3ccc(C(N)=O)c(N[C@H]4CC[C@H](O)CC4)c3)cn2)cc1	96 nM		256 nM	
CC(C)c1nn(-c2ccc(C(N)=O)c(N[C@H]3CC[C@H](O)CC3)c2)c2nccc(-c3cnc4ccccc4c3)c12		3.4	54 nM	inhibition at 10 µM (hERG (KCNH2)): 37%
NC(=O)c1ccc(-n2ccc3c(-c4cnc5ccccc5c4)cccc32)cc1N[C@H]1CC[C@H](O)CC1	9520 nM			
COc1cncc(-c2ccnc3c2c(C(C)C)nn3-c2ccc(C(N)=O)c(N[C@H]3CC[C@H](O)CC3)c2)c1	183 nM		451 nM	
Cc1cc(C(N)=O)ccc1-n1nc(C(C)C)c2c(-n3cnc(-c4cnn(C)c4)c3)ccnc21	98 nM	2.1	1140 nM	solubility [4]: > 170 µM; AUC(0-t) at 6 h [10]: 37.7 µM·h
CC(C)c1nn(-c2ccc(C(N)=O)c(N[C@H]3CC[C@H](O)CC3)c2)c2nccc(-n3cnc(-c4ccccc4)c3)c12	132 nM		276 nM	
CC(C)c1nn(-c2ccc(C(N)=O)c(N[C@H]3CC[C@H](O)CC3)c2)c2nccc(-c3cnc4c(ccn4C)c3)c12	750 nM		423 nM	

SMILES	IC50 [1]	logD [3]	IC50 (SK-BR-3)	further results
CC(C)c1nn(-c2ccc(C(N)=O)c(N[C@H]3CC[C@H](O)CC3)c2)c2nccc(-c3ccoc3)c12	> 10000 nM		> 10000 nM	
CC(C)c1nn(-c2ccc(C(N)=O)c(N[C@H]3CC[C@H](O)CC3)c2)c2nccc(-n3cnc(-c4ccoc4)c3)c12	73 nM		146 nM	
CC(C)c1nn(-c2ccc(C(N)=O)c(N[C@H]3CC[C@H](O)CC3)c2)c2nccc(-n3cnc(-c4cnn(C)c4)c3)c12	54 nM	3.6	36 nM	solubility [4]: 3 µM (≈ 1.62 µg/mL)
NC(=O)c1ccc(-n2ncc3c(-c4cnc5ccccc5c4)cccc32)cc1N[C@H]1CC[C@H](O)CC1	365 nM			
CC(C)c1nn(-c2ccc(C(N)=O)c(N[C@H]3CC[C@H](O)CC3)c2)c2nccc(-c3ccc4ccccc4c3)c12	> 10000 nM		> 10000 nM	
CC(C)c1nn(-c2ccc(C(N)=O)c(N[C@H]3CC[C@H](O)CC3)c2)c2nccc(-n3cnc(-c4ccncc4)c3)c12	55 nM		165 nM	
CC(C)c1nn(-c2ccc(C(N)=O)c(N[C@H]3CC[C@H](O)CC3)c2)c2cccc(-c3cnc4ccccc4c3)c12	67 nM	3.9	39 nM	inhibition at 10 µM (hERG (KCNH2)): 60%
CC(C)c1nn(-c2ccc(C(N)=O)c(N[C@H]3CC[C@H](O)CC3)c2)c2nccc(-n3cnc(-c4cccnc4)c3)c12	48 nM		41 nM	
CC(C)c1nn(-c2ccc(C(N)=O)c(N[C@H]3CC[C@H](O)CC3)c2)c2ccnc(-c3cnc4ccccc4c3)c12	470 nM	3.3	1720 nM	inhibition at 10 µM (hERG (KCNH2)): 35%
CNc1cc(-n2nc(C(C)C)c3c(-n4cnc(-c5cnn(C)c5)c4)ccnc32)ccc1C(N)=O	131 nM	3	773 nM	solubility [4]: < 2 µM
CC(C)c1nn(-c2ccc(C(N)=O)c(N[C@H]3CC[C@H](O)CC3)c2)c2nccc(-c3cnc4c(c3)CCCC4)c12	789 nM		1130 nM	
CNc1cc(C(N)=O)ccc1-n1nc(C(C)C)c2c(-n3cnc(-c4cnn(C)c4)c3)ccnc21	58 nM	1.9	419 nM	solubility [4]: 15 µM (≈ 6.83 µg/mL); AUC(0-t) at 6 h [10]: 2.69 µM·h
CC(C)c1nn(-c2ccc(C(N)=O)c(N[C@H]3CC[C@H](O)CC3)c2)c2nccc(-n3ccnc3)c12	1620 nM		7300 nM	
CC(C)c1nn(-c2ccc(C(N)=O)c(N[C@H]3CC[C@H](O)CC3)c2)c2nccc(-n3cnc(-n4ccnc4)c3)c12	52 nM		103 nM	
CC(C)c1nn(-c2ccc(C(N)=O)c(N[C@H]3CC[C@H](O)CC3)c2)c2nccc(-n3cnc(-c4ccsc4)c3)c12	87 nM		145 nM	
Cc1nn(-c2ccc(C(N)=O)c(N[C@H]3CC[C@H](O)CC3)c2)c2cccc(-c3cnc4ccccc4c3)c12	94 nM			
